According to paper PMC7704123 (Journal of natural products, 2020):

How the values were obtained:
Format in all cases: cell-based, human
[1] = tested on: mTORC1 signaling in MDA-MB-231 cells; assay: Immunoblotting of mTORC1 signaling pathway; conditions: immunoblot
Method in brief: (§1)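 Cells (IMEM, 5% FBS) exposed to 100 nM test compound, 100 nM oligomycin, 10 nM rapamycin or DMSO vehicle for 2, 6 or 18 h. Scraped whole-cell lysates with PMSF, Na3VO4 and protease inhibitors; 10 μg protein per lane on 10% Bis-Tris SDS-PAGE, PVDF transfer. Blots probed for phospho/total AKT S473, mTOR S2448, S6K T389, RPS6 S235/236, 4E-BP1 T37/46 and GAPDH; IRDye infrared detection; two independent experiments.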

[2] = tested on: mTORC1 signaling in MDA-MB-453 cells; assay: Immunoblotting of mTORC1 signaling pathway; conditions: immunoblot
Method in brief: as §1

[3] = tested on: MDA-MB-453 and SUM185PE cells; assay: SRB assay, LAR subtype TNBC cell lines taken together; conditions: MDA-MB-453 and SUM185PE versus MDA-MB-231, HCC1806 and HCC70, Figure 7C
Method in brief: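 Cells seeded at predetermined densities, left to adhere, then given test compound or DMSO vehicle for 48 h. Fixed, stained with sulforhodamine B, absorbance read at 560 nm. MDA-MB-453, MDA-MB-231 and SUM185PE were grown in IMEM with 5% FBS; HCC1806 and HCC70 in RPMI-1640 with 5% FBS. Proliferation taken relative to vehicle; GI50 by non-linear regression; three independent experiments, each in triplicate.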

[4] = 100 nM oligomycin, 2, 6 or 18 h

SMILES	mTOR signaling ([1]; 10 nM rapamycin, 2, 6 or 18 h)	mTOR signaling ([2]; 10 nM rapamycin, 2, 6 or 18 h)	mTOR activity (RPS6 and S6K phosphorylation) [1, 4]	growth of LAR cells as compared to other TNBC cell lines [3]	mTOR activity (RPS6 and S6K phosphorylation) [2, 4]
CO[C@H]1C[C@@H]2CC[C@@H](C)[C@@](O)(O2)C(=O)C(=O)N2CCCC[C@H]2C(=O)O[C@H]([C@H](C)C[C@@H]2CC[C@@H](O)[C@H](OC)C2)CC(=O)[C@H](C)/C=C(\C)[C@@H](O)[C@@H](OC)C(=O)[C@H](C)C[C@H](C)/C=C/C=C/C=C/1C [Rapamycin]	inhibited mTOR signaling in both cell lines	inhibited mTOR signaling in both cell lines			
CC[C@H]1/C=C/C=C/C[C@@H](C)[C@H](O)[C@@](C)(O)C(=O)[C@@H](C)[C@H](O)[C@@H](C)C(=O)[C@@H](C)[C@H](O)[C@@H](C)/C=C/C(=O)O[C@@H]2[C@H](C)[C@H](CC1)O[C@]1(CC[C@H](C)[C@H](C[C@@H](C)O)O1)[C@H]2C [oligomycin]			but not in the resistant MDA-MB-231 cells	selectively inhibited the growth	selectively inhibited mTOR activity
